Test results reported in ChEMBL document CHEMBL1134691, “3-Phenyl-5-acyloxymethyl-2H,5H-furan-2-ones: synthesis and biological activity of a novel group of potential antifungal drugs” (2001).
≈ marks a conversion by molar mass, not a printed value. One block for each compound: values may come before it.

Assays:
Candida parapsilosis [1] = test: Inhibition of Candida parapsilosis ATCC 22019 growth for 48 hours in vitro.; assay type: functional
Procedure, shortened: (§1)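 NCCLS M27-A broth microdilution in RPMI 1640 with L-glutamine and 0.165 M MOPS, pH 7.0. Isolates kept on Sabouraud dextrose agar. Inoculum 5 × 10^3 cfu/mL final. Compounds were diluted in DMSO (≤2% final) and tested in 2-fold dilutions of 1000–0.24 µmol/L. Incubation at 35 °C, OD540 read at 24 and 48 h. MIC = 80% growth inhibition versus control; assays run twice in duplicate.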

Trichosporon beigelii [2] = test: Inhibition of Trichosporon beigelli 1188 for 48 hours in vitro.; assay type: functional
Procedure, shortened: (§2)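 Microdilution following NCCLS M27-A. Medium: RPMI 1640 with L-glutamine, 0.165 M MOPS, pH 7.0. Final inoculum 5 × 10^3 cfu/mL. Compounds dissolved in DMSO, final ≤2%, serially halved from 1000 to 0.24 µmol/L. Incubated at 35 °C and read at 24 and 48 h. MIC defined as 80% inhibition of control growth; run twice in duplicate.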

Clavispora lusitaniae [3] = test: Inhibition of Candida lusitaniae 2446/I growth for 48 hours in vitro.; assay type: functional; procedure, shortened: as §1
Lichtheimia corymbifera [4] = test: In vitro inhibition of Absidia corymbifera 272 growth for 24 hours.; assay type: functional
Procedure, shortened: (§3)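 Filamentous isolates tested by microdilution per NCCLS M27-A in RPMI 1640 plus L-glutamine, buffered with 0.165 M MOPS to pH 7.0. Final inoculum 5 × 10^3 cfu/mL. Compounds in DMSO (final ≤2%), 2-fold series over 1000–0.24 µmol/L. Plates held at 35 °C and read visually after 24 and 48 h. MIC taken as 80% inhibition of control growth; determined twice in duplicate.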

Candida tropicalis [5] = test: Inhibition of Candida tropicalis 156 growth for 48 hours in vitro.; assay type: functional; procedure, shortened: as §1
Candida albicans [6] = test: Inhibition of Candida albicans ATCC 44859 growth for 48 hours in vitro.; assay type: functional; procedure, shortened: as §1
Pichia kudriavzevii [7] = test: Inhibition of Candida krusei E28 growth for 24 hours in vitro.; assay type: functional; procedure, shortened: as §1
[8] = Inhibition of Trichophyton mentagrophytes 445 growth for 120 hours in vitro.; assay type: functional, Arthroderma benhamiae
Procedure, shortened: (§4)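 Dermatophyte grown in MOPS-buffered (0.165 M, pH 7.0) RPMI 1640 containing L-glutamine, in an M27-A microdilution format. Inoculum 5 × 10^3 cfu/mL final. Compounds from DMSO stocks (≤2% final), 2-fold dilutions 1000–0.24 µmol/L. Incubated at 35 °C, growth judged visually at 72 and 120 h. MIC endpoint is 80% inhibition relative to control; measured twice in duplicate.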

Aspergillus fumigatus [9] = test: Inhibition of Aspergillus fumigatus 231 growth for 48 hours in vitro.; assay type: functional; procedure, shortened: as §3
Candida tropicalis [10] = test: Inhibition of Candida tropicalis 156 growth for 24 hours in vitro.; assay type: functional; procedure, shortened: as §1
Candida parapsilosis [11] = test: Inhibition of Candida parapsilosis ATCC 22019 growth for 24 hours in vitro.; assay type: functional; procedure, shortened: as §1
Nakaseomyces glabratus [12] = test: Inhibition of Candida glabrata 20/I growth for 48 hours in vitro.; assay type: functional; procedure, shortened: as §1
Nakaseomyces glabratus [13] = test: Inhibition of Candida glabrata 20/I growth for 24 hours in vitro.; assay type: functional; procedure, shortened: as §1
Pichia kudriavzevii [14] = test: Inhibition of Candida krusei ATCC 6258 growth for 48 hours in vitro.; assay type: functional; procedure, shortened: as §1
[15] = Inhibition of Trichophyton mentagrophytes 445 growth for 72 hours in vitro.; assay type: functional, Arthroderma benhamiae; procedure, shortened: as §4
Lichtheimia corymbifera [16] = test: In vitro inhibition of Absidia corymbifera 272 growth for 48 hours.; assay type: functional; procedure, shortened: as §3
Clavispora lusitaniae [17] = test: Inhibition of Candida lusitaniae 2446/I growth for 24 hours in vitro.; assay type: functional; procedure, shortened: as §1
Candida albicans [18] = test: Inhibition of Candida albicans ATCC 90028 for 24 hours in vitro.; assay type: functional; procedure, shortened: as §1
Pichia kudriavzevii [19] = test: Inhibition of Candida krusei ATCC 6258 growth for 24 hours in vitro.; assay type: functional; procedure, shortened: as §1
Trichosporon beigelii [20] = test: Inhibition of Trichosporon beigelli 1188 for 24 hours in vitro.; assay type: functional; procedure, shortened: as §2
Candida albicans [21] = test: Inhibition of Candida albicans ATCC 44859 growth for 24 hours in vitro.; assay type: functional; procedure, shortened: as §1
Candida albicans [22] = test: Inhibition of Candida albicans ATCC 90028 for 48 hours in vitro.; assay type: functional; procedure, shortened: as §1
Pichia kudriavzevii [23] = test: Inhibition of Candida krusei E28 growth for 48 hours in vitro.; assay type: functional; procedure, shortened: as §1
Aspergillus fumigatus [24] = test: Inhibition of Aspergillus fumigatus 231 growth for 24 hours in vitro.; assay type: functional; procedure, shortened: as §3
[25] = Lodderomyces parapsilosis, ATCC 22019, 48 h, read-out: MIC
[26] = Trichosporon beigelii, 48 h, read-out: MIC
[27] = Clavispora lusitaniae, 48 h, read-out: MIC
[28] = Lichtheimia corymbifera, 24 h, read-out: MIC
[29] = Candida tropicalis, 48 h, read-out: MIC
[30] = Candida albicans, ATCC 44859, 48 h, read-out: MIC
[31] = Pichia kudriavzevii, 24 h, read-out: MIC
[32] = Trichophyton benhamiae, 120 h, read-out: MIC
[33] = Aspergillus fumigatus, 48 h, read-out: MIC
[34] = Candida tropicalis, 24 h, read-out: MIC
[35] = Lodderomyces parapsilosis, ATCC 22019, 24 h, read-out: MIC
[36] = Nakaseomyces glabratus, 48 h, read-out: MIC
[37] = Nakaseomyces glabratus, 24 h, read-out: MIC
[38] = Pichia kudriavzevii, ATCC 6258, 48 h, read-out: MIC
[39] = Trichophyton benhamiae, 72 h, read-out: MIC
[40] = Lichtheimia corymbifera, 48 h, read-out: MIC
[41] = Clavispora lusitaniae, 24 h, read-out: MIC
[42] = Candida albicans, ATCC 90028, 24 h, read-out: MIC
[43] = Pichia kudriavzevii, ATCC 6258, 24 h, read-out: MIC
[44] = Trichosporon beigelii, 24 h, read-out: MIC
[45] = Candida albicans, ATCC 44859, 24 h, read-out: MIC
[46] = Candida albicans, ATCC 90028, 48 h, read-out: MIC
[47] = Pichia kudriavzevii, 48 h, read-out: MIC
[48] = Aspergillus fumigatus, 24 h, read-out: MIC

MIC (Candida parapsilosis [1]): 3.91 uM l-1
MIC (Trichosporon beigelii [2]): 7.81 uM l-1
MIC (Clavispora lusitaniae [3]): 3.91 uM l-1
MIC (Lichtheimia corymbifera [4]): 7.81 uM l-1
MIC (Candida tropicalis [5]): 7.81 uM l-1
MIC (Candida albicans [6]): 1.95 uM l-1
MIC (Pichia kudriavzevii [7]): 3.91 uM l-1
MIC [8]: 0.49 uM l-1
MIC (Aspergillus fumigatus [9]): 3.91 uM l-1
MIC (Candida tropicalis [10]): 3.91 uM l-1
MIC (Candida parapsilosis [11]): 3.91 uM l-1
MIC (Nakaseomyces glabratus [12]): 0.98 uM l-1
MIC (Nakaseomyces glabratus [13]): 0.49 µM (≈ 0.168 µg/mL)
MIC (Pichia kudriavzevii [14]): 31.25 uM l-1
MIC [15]: 0.24 uM l-1
MIC (Lichtheimia corymbifera [16]): 15.63 uM l-1
MIC (Clavispora lusitaniae [17]): 1.95 uM l-1
MIC (Candida albicans [18]): 1.95 uM l-1
MIC (Pichia kudriavzevii [19]): 7.81 uM l-1
MIC (Trichosporon beigelii [20]): 1.95 uM l-1
MIC (Candida albicans [21]): 0.49 µM (≈ 0.168 µg/mL)
MIC (Candida albicans [22]): 1.95 µM (≈ 0.669 µg/mL)
MIC (Pichia kudriavzevii [23]): 7.81 uM l-1
MIC (Aspergillus fumigatus [24]): 1.95 uM l-1
Compound: CC(C)(C)C(=O)OCC1C=C(c2ccc(Cl)c(Cl)c2)C(=O)O1 (stereo in doubt; 2c)

MIC (Candida parapsilosis [1]; [25]): 7.81 µM (≈ 2.43 µg/mL)
MIC (Trichosporon beigelii [2]; [26]): 7.81 µM (≈ 2.43 µg/mL)
MIC (Clavispora lusitaniae [3]; [27]): 3.91 µM (≈ 1.22 µg/mL)
MIC (Lichtheimia corymbifera [4]; [28]): 7.81 µM (≈ 2.43 µg/mL)
MIC (Candida tropicalis [5]; [29]): 15.6 µM (≈ 4.86 µg/mL)
MIC (Candida albicans [6]; [30]): 1.95 µM (≈ 0.607 µg/mL)
MIC (Pichia kudriavzevii [7]; [31]): 3.91 µM (≈ 1.22 µg/mL)
MIC [8, 32]: 1.95 µM (≈ 0.607 µg/mL)
MIC (Aspergillus fumigatus [9]; [33]): 3.91 µM (≈ 1.22 µg/mL)
MIC (Candida tropicalis [10]; [34]): 7.81 µM (≈ 2.43 µg/mL)
MIC (Candida parapsilosis [11]; [35]): 7.81 µM (≈ 2.43 µg/mL)
MIC (Nakaseomyces glabratus [12]; [36]): 1.95 µM (≈ 0.607 µg/mL)
MIC (Nakaseomyces glabratus [13]; [37]): 0.98 µM (≈ 0.305 µg/mL)
MIC (Pichia kudriavzevii [14]; [38]): 7.81 µM (≈ 2.43 µg/mL)
MIC [15, 39]: 1.95 µM (≈ 0.607 µg/mL)
MIC (Lichtheimia corymbifera [16]; [40]): 15.6 µM (≈ 4.86 µg/mL)
MIC (Clavispora lusitaniae [17]; [41]): 1.95 µM (≈ 0.607 µg/mL)
MIC (Candida albicans [18]; [42]): 1.95 µM (≈ 0.607 µg/mL)
MIC (Pichia kudriavzevii [19]; [43]): 3.91 µM (≈ 1.22 µg/mL)
MIC (Trichosporon beigelii [20]; [44]): 3.91 µM (≈ 1.22 µg/mL)
MIC (Candida albicans [21]; [45]): < 0.98 µM
MIC (Candida albicans [22]; [46]): 3.91 µM (≈ 1.22 µg/mL)
MIC (Pichia kudriavzevii [23]; [47]): 7.81 µM (≈ 2.43 µg/mL)
MIC (Aspergillus fumigatus [24]; [48]): 0.98 µM (≈ 0.305 µg/mL)
Compound: CC(=O)OCC1C=C(c2ccc(Br)cc2)C(=O)O1 (configuration not stated)

MIC (Candida parapsilosis [1]; [25]): > 125 µM
MIC (Trichosporon beigelii [2]; [26]): > 125 µM
MIC (Clavispora lusitaniae [3]; [27]): 125 µM (≈ 44.8 µg/mL)
MIC (Lichtheimia corymbifera [4]; [28]): 31.2 µM (≈ 11.2 µg/mL)
MIC (Candida tropicalis [5]; [29]): 125 µM (≈ 44.8 µg/mL)
MIC (Candida albicans [6]; [30]): 15.6 µM (≈ 5.61 µg/mL)
MIC (Pichia kudriavzevii [7]; [31]): 31.2 µM (≈ 11.2 µg/mL)
MIC [8, 32]: 15.6 µM (≈ 5.61 µg/mL)
MIC (Aspergillus fumigatus [9]; [33]): 125 µM (≈ 44.8 µg/mL)
MIC (Candida tropicalis [10]; [34]): 31.2 µM (≈ 11.2 µg/mL)
MIC (Candida parapsilosis [11]; [35]): 62.5 µM (≈ 22.4 µg/mL)
MIC (Nakaseomyces glabratus [12]; [36]): 125 µM (≈ 44.8 µg/mL)
MIC (Nakaseomyces glabratus [13]; [37]): 62.5 µM (≈ 22.4 µg/mL)
MIC (Pichia kudriavzevii [14]; [38]): 62.5 µM (≈ 22.4 µg/mL)
MIC [15, 39]: 7.81 µM (≈ 2.8 µg/mL)
MIC (Lichtheimia corymbifera [16]; [40]): 62.5 µM (≈ 22.4 µg/mL)
MIC (Clavispora lusitaniae [17]; [41]): 62.5 µM (≈ 22.4 µg/mL)
MIC (Candida albicans [18]; [42]): 31.2 µM (≈ 11.2 µg/mL)
MIC (Pichia kudriavzevii [19]; [43]): 31.2 µM (≈ 11.2 µg/mL)
MIC (Trichosporon beigelii [20]; [44]): > 125 µM
MIC (Candida albicans [21]; [45]): 1.95 µM (≈ 0.7 µg/mL)
MIC (Candida albicans [22]; [46]): 62.5 µM (≈ 22.4 µg/mL)
MIC (Pichia kudriavzevii [23]; [47]): 62.5 µM (≈ 22.4 µg/mL)
MIC (Aspergillus fumigatus [24]; [48]): 31.2 µM (≈ 11.2 µg/mL)
Compound: COc1ccc(C2=CC(COC(=O)c3ccc(Cl)cc3)OC2=O)cc1 (configuration not stated)
